Results from PubChem BioAssay.
Results filed as inconclusive are left out. Calls of active or inactive are those of the source.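 The calls were made as follows, unless noted: active = inhibition over a set limit, the all-compound mean plus 3 SD, in both replicate runs; inconclusive = over that limit in just one replicate run; inactive = at or under that limit in both runs.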

Tests used:
[1] = OD615 S. cerevisiae growth inhibition, permissive medium, pilot counter-assay, permissive growth control for S. cerevisiae lifespan shortening project (AID 705;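 active = growth inhibition above 25% in both replicates, a cutoff set 3 SD above the mean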); settings: OD615, 24 h, at 10 µM, stronger effect = higher value
Summary of the method: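 System: Engineered DeaD yeast | Buffer or medium: SC raffinose/galactose permissive medium | Doses: 10 µM single dose, 0.25% DMSO | Times: 24 h exposure, 30 °C | Measured by: OD615 turbidity read | Read-out: Yeast growth inhibition indicated by reduced 24 h OD615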

[2] = Restrictive medium S. cerevisiae growth inhibition, OD615, pilot screen of yeast lifespan reduction project, restrictive growth control (AID 706;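 active = growth inhibition above a set limit, 3 SD over mean compound inhibition, in both replicates, cut at about 43% in these data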;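 also: modified DeaD lifespan yeast strain shifted to restrictive glucose medium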); settings: OD615, 48 h, at 10 µM, stronger effect = higher value
Summary of the method: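 Assay system: engineered S. cerevisiae DeaD strain; Buffer or medium: CSMM-D glucose medium; Dosing: 10 µM compound, 0.25% DMSO; Times: cell pre-growth 4 h, compound exposure 48 h, 30 °C; Detection: absorbance (optical density) measured at 615 nm.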

[3] = viability gain of MRP-1-high H69AR cells under doxorubicin, pilot screen, MRP-1 activator project, CellTiter-Glo, duplicate (AID 807;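 active = viability increase at or above a cutoff of the median across tested compounds plus 3 SD, cut at about 8.5% in these data, passing the limit was not always enough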;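 also: compound pretreatment 18-22 h then 72 h combined with doxorubicin; 0% = doxorubicin alone and 100% = vehicle without doxorubicin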); settings: H69AR viability with doxorubicin, CellTiter-Glo luminescence; at 10 µM; stronger effect = higher value
[4] = growth suppression of beta-catenin knockout HCT116, pilot screen, human colon tumor cells (AID 823;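 active = cell viability at or below a set limit in both duplicate runs, the limit being the all-compound median minus 4 SD, cut at about 23% in these data, passing the limit was not always enough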;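 also: 0% = wells killed by 20 µM Hyamine and 100% = untreated DMSO cell wells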); settings: CellTiter-Glo, 60 h, at 10 µM, stronger effect = lower value
[5] = growth suppression of PTEN-deleted HCT116, pilot screen, cell-based, HCT116 clonal line, CellTiter-Glo (AID 824;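 active = viability at or below 27.92% in each of two runs, the all-compound median minus 4 SD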;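 also: 0% = 20 µM Hyamine control and 100% = vehicle cell control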); settings: 60 h, at 10 µM, stronger effect = lower value
[6] = inhibitors of the yeast RAM network, pilot screen, dse1pr::URA3 reporter, 5-FOA selection (AID 869);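 also: 0% = DMSO wells with no growth and 100% = 10 µM 1-NA-PP1 with full growth; RAM network block rescues cells from 5-FOA so hits raise OD615 growth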; settings: S. cerevisiae dse1pr::URA3 5-FOA growth, OD615, 2 d; at 10 µM; stronger effect = higher value; strain carries analog-sensitive mutant Cbk1 kinase
[7] = RAM signaling pathway blockade in yeast – S. cerevisiae, Pdr1DBD-CYC8 efflux-inhibited sensitized strain, primary screen (AID 1298;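 active = RAM network inhibition above 8.4% in each of two replicates, 3 SD over the compound average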;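 also: 0% = DMSO untreated cells without growth and 100% = 10 µM 1-NA-PP1 full growth; higher means more yeast growth rescued from 5-FOA killing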); settings: S. cerevisiae cbk1-as DSE1-URA3 strain, 5-FOA growth OD615, 2 d; at 50 µM; stronger effect = higher value

c1ccc(Nc2nc(N3CCOCC3)nc(N3CCOCC3)n2)cc1
inactive: growth inhibition [1] 5.75% | growth inhibition [2] 6.58% | viability increase [3] -6.19% | viability [4] 67.9% | viability [5] 67.2% | inhibition [6] 0.65% | RAM network inhibition [7] 1.44%

O=C(c1ccccc1)c1ccc(OC(=O)N2CCOCC2)cc1
inactive: growth inhibition [1] -7.92% | growth inhibition [2] 4.65% | viability increase [3] 1.36% | viability [4] 109% | viability [5] 90.7% | inhibition [6] 1.49% | RAM network inhibition [7] 8.53%

CC(C)CC(NS(=O)(=O)c1ccc2c(c1)oc(=O)n2C)C(=O)N1CC=C(c2ccccc2)CC1 (stereo unspecified)
inactive: growth inhibition [1] -18.2% | growth inhibition [2] -14.5% | viability increase [3] -3.44% | viability [4] 85.9% | viability [5] 83.3% | inhibition [6] 0.535% | RAM network inhibition [7] 6.89%

Cc1oc(-c2ccc(Cl)cc2)nc1CN1CCCC(C(=O)N2CCN(C(=O)c3ccco3)CC2)C1 (stereo unspecified)
inactive: growth inhibition [1] -8.52% | growth inhibition [2] -14.5% | viability increase [3] -4.07% | viability [4] 33.8% | viability [5] 54.6% | inhibition [6] -0.38% | RAM network inhibition [7] 7.1%

O=C(CCS(=O)(=O)c1cccs1)NC1CCCCCC1
inactive: growth inhibition [1] -2.95% | growth inhibition [2] -4.64% | viability increase [3] -0.19% | viability [4] 94.6% | viability [5] 92.7% | inhibition [6] 1.29% | RAM network inhibition [7] 5.23%

Cc1c(NC2=C(Cl)C(=O)N(c3ccccc3)C2=O)c(=O)n(-c2ccccc2)n1C
inactive: growth inhibition [1] 8.25% | growth inhibition [2] 28.3% | viability increase [3] -6.66% | viability [4] 90.7% | viability [5] 94.4% | inhibition [6] 1.42% | RAM network inhibition [7] 3.28%

Cc1ccc(C2CC(c3ccco3)n3nc(N)nc3N2)cc1 (stereo unspecified)
inactive: growth inhibition [1] 4.36% | growth inhibition [2] 11.9% | viability increase [3] -1.44% | viability [4] 96.5% | viability [5] 99.8% | inhibition [6] -1.15% | RAM network inhibition [7] 3.41%

COCCOC(=O)C1=C(C)NC(=O)NC1c1c(F)cccc1Cl (stereo unspecified)
inactive: growth inhibition [1] -7.95% | growth inhibition [2] -2.18% | viability increase [3] 0% | viability [4] 106% | viability [5] 95.8% | inhibition [6] 0.515% | RAM network inhibition [7] 0.88%

Cc1ccc(C(=O)NCCCn2ccnc2)o1
inactive: growth inhibition [1] -1.7% | growth inhibition [2] -6.83% | viability increase [3] 0.23% | viability [4] 101% | viability [5] 97.8% | inhibition [6] -0.265% | RAM network inhibition [7] 3.73%

c1ccc(OCCOCCSc2ncccn2)cc1
inactive: growth inhibition [1] 1.54% | growth inhibition [2] -1.09% | viability increase [3] 2.36% | viability [4] 101% | viability [5] 98.4% | inhibition [6] 0.395% | RAM network inhibition [7] 3.21%

Cc1ccc(Nc2nc(C3CC3)cs2)cc1
inactive: growth inhibition [1] -8.21% | growth inhibition [2] -0.01% | viability increase [3] -1.97% | viability [4] 92.5% | viability [5] 90.5% | inhibition [6] 1.38% | RAM network inhibition [7] 2.72%

COc1ccc(OCC(=O)NC2CC(C)(C)NC(C)(C)C2)cc1
inactive: growth inhibition [1] 4.15% | growth inhibition [2] 2.14% | viability increase [3] 1.31% | viability [4] 103% | viability [5] 105% | inhibition [6] -0.405% | RAM network inhibition [7] 3.43%

C=CCOC(=O)C1=C(C)NC(C)=C(C(=O)OCC=C)C1c1ccc(O)cc1
inactive: growth inhibition [1] -6.92% | growth inhibition [2] -8.46% | viability increase [3] -4.51% | viability [4] 78.1% | viability [5] 71% | inhibition [6] 0.035% | RAM network inhibition [7] 2.05%

CCOC(=O)N1CCN(C(=O)C2CC(c3ccc(F)cc3)=NO2)CC1 (stereo unspecified)
inactive: growth inhibition [1] -5.22% | growth inhibition [2] -10.9% | viability increase [3] 1.33% | viability [4] 104% | viability [5] 108% | inhibition [6] 0.815% | RAM network inhibition [7] 2.2%

Cc1nn(Cc2ccc(Cl)c(Cl)c2)c(C)c1NC(=O)c1cc(C2CC2)on1
inactive: growth inhibition [1] -10.7% | growth inhibition [2] 1.77% | viability increase [3] 1.41% | viability [4] 79% | viability [5] 84.7% | inhibition [6] 0.125% | RAM network inhibition [7] 2.79%

CC1(C)CC(NC(=O)C23CCC(C)(C(=O)C2)C3(C)C)CC(C)(C)N1 (stereo unspecified)
inactive: growth inhibition [1] -4.15% | growth inhibition [2] -6.33% | viability increase [3] -0.11% | viability [4] 96.2% | viability [5] 95.1% | inhibition [6] 2.67% | RAM network inhibition [7] 3.01%

Cc1ccc(S(=O)(=O)/N=C(\CN2CCCCC2)N2CCOCC2)cc1
inactive: growth inhibition [1] -11.4% | growth inhibition [2] -13.2% | viability increase [3] -1.32% | viability [4] 101% | viability [5] 95% | inhibition [6] 0.44% | RAM network inhibition [7] 4.62%

C=CCNC(=O)c1ccc(C)cc1Cl
inactive: growth inhibition [1] -13.3% | growth inhibition [2] -2.44% | viability increase [3] -0.26% | viability [4] 95.5% | viability [5] 94.5% | inhibition [6] 1.02% | RAM network inhibition [7] 1.37%

O=C(Cn1cc2c(n1)CCCCC2)NCc1cccs1
inactive: growth inhibition [1] 0.86% | growth inhibition [2] 0.58% | viability increase [3] -1.84% | viability [4] 100% | viability [5] 87.7% | inhibition [6] 0.935% | RAM network inhibition [7] 1.69%

O=C(Oc1c(Cl)cc(Cl)c2cccnc12)N1CCOCC1
inactive: growth inhibition [1] -1.54% | growth inhibition [2] 2.49% | viability increase [3] -2.13% | viability [4] 99.7% | viability [5] 95.3% | inhibition [6] 0.74% | RAM network inhibition [7] 0.25%

CCCC(=O)NC(C)c1nc2ccccc2n1CC (stereo unspecified)
inactive: growth inhibition [1] -0.24% | growth inhibition [2] 4.37% | viability increase [3] 0.02% | viability [4] 97% | viability [5] 94.4% | inhibition [6] 0.97% | RAM network inhibition [7] 2.35%

CCNc1nc2c(c(=O)[nH]c(=O)n2C)n1CC(C)C
inactive: growth inhibition [1] -5.42% | growth inhibition [2] -2.34% | viability increase [3] -2.15% | viability [4] 106% | viability [5] 100% | inhibition [6] 0.05% | RAM network inhibition [7] 2.92%

O=C(Cn1cc2c(n1)CCCCC2)NC1CCCCCC1
inactive: growth inhibition [1] -9.25% | growth inhibition [2] -9.21% | viability increase [3] -3.6% | viability [4] 97.1% | viability [5] 89% | inhibition [6] 0.43% | RAM network inhibition [7] 0.21%

COc1ccccc1C1CC(=O)NC(SCC(=O)Nc2ccccc2)=C1C#N (stereo unspecified)
inactive: growth inhibition [1] 4.78% | growth inhibition [2] -11.8% | viability increase [3] 1.09% | viability [4] 93.2% | viability [5] 88.2% | inhibition [6] 3.57% | RAM network inhibition [7] 1.38%

CCOC(=O)c1nnn(-c2nonc2N)c1COc1ccccc1
inactive: growth inhibition [1] -15.7% | growth inhibition [2] -5.9% | viability increase [3] -2.43% | viability [4] 89.5% | viability [5] 87.4% | inhibition [6] 0.05% | RAM network inhibition [7] 3.66%

CCC(C)NC(=O)c1ccc(CS(=O)(=O)c2ccc(OC)cc2)o1 (stereo unspecified)
inactive: growth inhibition [1] 4.79% | growth inhibition [2] -1.07% | viability increase [3] -1.33% | viability [4] 104% | viability [5] 93.2% | inhibition [6] 0.73% | RAM network inhibition [7] -2.32%

Cc1ccc(CNC(=O)C2CCCN(c3nc4ccccc4o3)C2)cc1 (stereo unspecified)
inactive: growth inhibition [1] -20.4% | growth inhibition [2] -13.5% | viability increase [3] 1.29% | viability [4] 101% | viability [5] 98.9% | inhibition [6] 0.85% | RAM network inhibition [7] 5.43%

CC(=O)Nc1ccc(S(=O)(=O)NCCSCc2ccco2)cc1
inactive: growth inhibition [1] -4.83% | growth inhibition [2] 16.6% | viability increase [3] -4.43% | viability [4] 82.2% | viability [5] 86% | inhibition [6] 2.15% | RAM network inhibition [7] 2.29%

O=C(Cn1ncc2c(=O)oc3ccccc3c21)NCCN1CCN(c2ccccc2F)CC1
inactive: growth inhibition [1] 1.82% | growth inhibition [2] -16.2% | viability increase [3] -0.78% | viability [4] 92.8% | viability [5] 91.5% | inhibition [6] 0.705% | RAM network inhibition [7] 1.34%

C=CCSc1nc2c(cnn2-c2ccc(C)c(C)c2)c(=O)[nH]1
inactive: growth inhibition [1] -6.23% | growth inhibition [2] -5.07% | viability increase [3] -1.43% | viability [4] 93.3% | viability [5] 93.1% | inhibition [6] 4.19% | RAM network inhibition [7] 0.11%

Cc1ccc(-c2nn(C)c(=O)c3ccccc23)cc1CNC(=O)c1ccco1
inactive: growth inhibition [1] -19.5% | growth inhibition [2] -16.5% | viability increase [3] -6.36% | viability [4] 78.3% | viability [5] 72.9% | inhibition [6] 1.3% | RAM network inhibition [7] 6.65%

O=C1c2ccccc2C(=O)N1CCCc1nc2ccccc2c(=O)n1-c1cccnc1
inactive: growth inhibition [1] -1.63% | growth inhibition [2] 7.23% | viability increase [3] -3.29% | viability [4] 93.1% | viability [5] 90.8% | inhibition [6] 2.07% | RAM network inhibition [7] 2.78%

c1ccc(-c2ccccc2-n2cnnn2)cc1
inactive: growth inhibition [1] 4.66% | growth inhibition [2] 3.99% | viability increase [3] -0.54% | viability [4] 97.3% | viability [5] 95.3% | inhibition [6] 1.77% | RAM network inhibition [7] 0.51%
